Experimental data: PubChem BioAssay
The source made the active and inactive calls.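 Rule for the calls, unless noted: active = GFP response above 150% of the DMSO level; inconclusive = fewer than 70 events counted for a yeast strain; inactive = the rest.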

How the values were obtained:
[1] = RPL19A-GFP modulators, yeast TOR pathway, confirmation, cell-based, S. cerevisiae, flow cytometry, cherry picks, mother/daughter gates (AID 2270;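 active = GFP response below 50% of the DMSO control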); settings: S. cerevisiae RPL19A-GFP strain, 3 h, at 10 µM, stronger effect = lower value, 100 = same GFP as DMSO wells
[2] = LAP4-GFP expression modulators in yeast, confirmation, cell-based, cherry picks, flow cytometry, mother/daughter gates (AID 2271;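 active = GFP response above 150% of the DMSO control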;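 note: ratio of sample to DMSO plate mean so 100% equals DMSO level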); settings: S. cerevisiae LAP4-GFP strain, 3 h, at 10 µM, stronger effect = higher value, 100 means same as DMSO control
In short: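 System: GFP-fusion yeast strain | Input: Yeast cells seeded at OD600 of 0.2 | Technique: HT flow cytometry, GFP fluorescence channel | Read-out: % GFP response vs DMSO | Dosing: Single test-compound dose, 10 µM final | Controls: Positive rapamycin (400 ng/mL), negative DMSO | Times: 3 h treatment at 30 °C with rotation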

[3] = modulators of MEP2-GFP levels in yeast, confirmation, S. cerevisiae, flow cytometry GFP, cherry picks (AID 2272;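 active = GFP response above 150% of the DMSO control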;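 note: ratio of well signal to plate DMSO mean so 100% equals DMSO level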); settings: S. cerevisiae MEP2-GFP strain, 3 h, at 10 µM, stronger effect = higher value
[4] = AGP1-GFP expression modulators, hit retest, confirmation, cell-based, flow cytometry, S. cerevisiae, cherry picks (AID 2273);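 note: median GFP channel fluorescence over the whole cell population gate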; settings: S. cerevisiae AGP1-GFP strain, 3 h, at 10 µM
[5] = modulators of CIT2-GFP expression in yeast, confirmation, S. cerevisiae, GFP fusion, cherry picks, mother/daughter gates (AID 2274); settings: S. cerevisiae CIT2-GFP strain, flow cytometry, 3 h, at 10 µM, stronger effect = higher value
[6] = measured here: daughter cell gate
[7] = measured here: mother cell gate
[8] = measured here: daughter cell gate response
[9] = measured here: mother cell gate response

Row | Structure (SMILES) | GFP response vs DMSO [1] | GFP response vs DMSO [1, 6] | GFP response vs DMSO [1, 7] | GFP response relative to DMSO [2] | GFP response relative to DMSO [2, 8] | GFP response relative to DMSO [2, 9] | GFP response vs DMSO [3] | GFP response, % of DMSO [4] | GFP response, % of DMSO [5] | GFP response, % of DMSO [5, 6] | GFP response, % of DMSO [5, 7]
1 | C/C(=N\NC(=O)c1cc2ccccc2cc1O)c1ccccn1 | 106% (inactive) | 103% | 98.1% | 234% (active) | 147% | 231% | 126% (inactive) | 109% (inactive) | 132% (inactive) | 113% | 120%
2 | COc1ccccc1-c1nnc(NC(=O)c2ccc(S(=O)(=O)N(C)Cc3ccccc3)cc2)o1 | 100% (inactive) | 98.8% | 100% | 95.3% (inactive) | 95% | 94.6% | 104% (inactive) | 98.9% (inactive) | 97.8% (inactive) | 98.3% | 98%
3 | CCCCCCNC(=O)c1c(O)c2cccc3c2n(c1=O)CCC3 | 100% (inactive) | 101% | 100% | 97.9% (inactive) | 97.6% | 95.1% | 107% (inactive) | 96.8% (inactive) | 96.9% (inactive) | 97.2% | 96.1%
4 | COc1ccccc1OCCCc1c(C)n[nH]c1C | 119% (inactive) | 89.8% | 115% | 207% (active) | 104% | 205% | 130% (inactive) | 76.6% (inactive) | 114% (inactive) | 101% | 101%
5 | O=C1c2ccccc2C(=O)C2OC12 (stereo not given) | 101% (inactive) | 99.6% | 88.1% | 218% (active) | 179% | 201% | 226% (active) | 133% (inactive) | 101% (inactive) | 100% | 85.8%
6 | O=C1c2ccsc2SCCN1Cc1ccccc1Cl | 94.2% (inactive) | 92% | 95.7% | 111% (inactive) | 102% | 114% | 90.5% (inactive) | 97.5% (inactive) | 93% (inactive) | 93.8% | 90.7%
7 | COCc1nnc(NC(=O)c2ccc(S(=O)(=O)N3CCCCCC3)cc2)o1 | 105% (inactive) | 99.8% | 105% | 105% (inactive) | 97.5% | 107% | 107% (inactive) | 101% (inactive) | 97.3% (inactive) | 97.4% | 96.8%
8 | Cc1cc(C)n2nc(C(=O)NC(c3ccccc3)c3ccccc3)nc2n1 | 98.6% (inactive) | 99.9% | 98.2% | 98.6% (inactive) | 99.7% | 99.2% | 98.8% (inactive) | 104% (inactive) | 111% (inactive) | 110% | 112%
9 | O=C(COc1ccccc1)Nc1c2c(nn1-c1ccccc1)CS(=O)C2 (stereo not given) | 97.1% (inactive) | 96.4% | 96.5% | 97.7% (inactive) | 99% | 96.4% | 103% (inactive) | 104% (inactive) | 98.6% (inactive) | 97.6% | 100%
10 | CCOC(=O)c1ccc(NC(=O)CCc2nc(-c3cccc(C)c3)no2)cc1 | 97.8% (inactive) | 98.5% | 98.8% | 102% (inactive) | 101% | 101% | 106% (inactive) | 95.8% (inactive) | 102% (inactive) | 102% | 99.1%
11 | CCN(Cc1ccccc1)S(=O)(=O)c1ccc(C(=O)Nc2nnc(C3CC3)o2)cc1 | 98% (inactive) | 97% | 98.6% | 106% (inactive) | 105% | 104% | 99.5% (inactive) | 96.9% (inactive) | 99.3% (inactive) | 100% | 96.8%
12 | CCOc1ccccc1NC1=C(Cl)C(=O)N(Cc2ccccc2)C1=O | 103% (inactive) | 102% | 104% | 96.2% (inactive) | 97.2% | 97.2% | 104% (inactive) | 98.5% (inactive) | 99.1% (inactive) | 99.7% | 98.7%
13 | Cc1ccc(CS(=O)(=O)c2ncc(Cl)c(C(=O)Nc3nnc(C)s3)n2)cc1 | 99.6% (inactive) | 99.8% | 98.6% | 102% (inactive) | 104% | 104% | 101% (inactive) | 113% (inactive) | 103% (inactive) | 99.3% | 104%
14 | COc1ccc(C(=O)/C=C2/C(=O)Nc3ccccc32)cc1OC | 98.2% (inactive) | 98.8% | 99.3% | 97.7% (inactive) | 96.5% | 97.5% | 99.5% (inactive) | 97.5% (inactive) | 95% (inactive) | 94.6% | 93.3%
15 | Cc1nc2ccc(Br)cn2c1C(=O)N/N=C\c1ccccc1Cl | 95.4% (inactive) | 95.6% | 96.6% | 94.1% (inactive) | 94.4% | 96.1% | 96.2% (inactive) | 98% (inactive) | 99.7% (inactive) | 99.1% | 99.7%
16 | COc1cc(NC(=O)c2c(OC)cccc2OC)ccc1NC(=O)c1cc2ccccc2o1 | 96% (inactive) | 95.5% | 96.5% | 109% (inactive) | 104% | 108% | 102% (inactive) | 95.4% (inactive) | 96.4% (inactive) | 98.3% | 93.3%
17 | O=C(Nc1cc(Sc2ccccn2)cc([N+](=O)[O-])c1)c1ccc(Cl)cc1 | 99% (inactive) | 99.6% | 99.2% | 99.2% (inactive) | 101% | 97.2% | 100% (inactive) | 97.4% (inactive) | 101% (inactive) | 101% | 99.7%
18 | CN(Cc1ccccc1)S(=O)(=O)c1ccc(C(=O)Nc2nnc(C3CC3)o2)cc1 | 103% (inactive) | 102% | 105% | 98.2% (inactive) | 99.1% | 97.3% | 96.8% (inactive) | 99.2% (inactive) | 102% (inactive) | 103% | 102%
19 | Cc1ccc2nc(Cl)c3nnnn3c2c1 | 66.6% (inactive) | 58.4% | 56.7% | 281% (active) | 153% | 270% | 152% (inactive) | 109% (inactive) | 82.8% (inactive) | 84.8% | 72.3%
20 | COc1ccc(C2CC(c3ccccc3)=NN2S(=O)(=O)c2ccccc2)cc1 (stereo not given) | 101% (inactive) | 102% | 101% | 113% (inactive) | 110% | 112% | 146% (inactive) | 104% (inactive) | 141% (inactive) | 143% | 136%
21 | COc1ccc(NC(=O)COC(=O)c2ccco2)c([N+](=O)[O-])c1 | 99.5% (inactive) | 98.5% | 96.7% | 103% (inactive) | 99.3% | 102% | 108% (inactive) | 98.9% (inactive) | 99.3% (inactive) | 92.7% | 98%
22 | N#C/C(=C\c1c(N2CCCCC2)nc2ccccn2c1=O)C(=O)NCc1ccco1 | 98.7% (inactive) | 98.8% | 99.5% | 97.7% (inactive) | 97.9% | 96.5% | 97.5% (inactive) | 99.7% (inactive) | 99.3% (inactive) | 100% | 96.8%
23 | C=CCOc1ccc(C(=O)/C=C2/C(=O)Nc3ccccc32)cc1 | 97.6% (inactive) | 93.6% | 97.2% | 113% (inactive) | 108% | 117% | 111% (inactive) | 112% (inactive) | 95.2% (inactive) | 93.2% | 93.4%
24 | CC1=NNC(=O)/C1=C\c1cn(-c2ccccc2)nc1-c1ccc(Cl)cc1 | 97.6% (inactive) | 98.3% | 98.5% | 107% (inactive) | 101% | 114% | 101% (inactive) | 105% (inactive) | 97.2% (inactive) | 96.8% | 95.7%
25 | O=C1c2cccc3cccc(c23)C(=O)N1c1nncs1 | 103% (inactive) | 102% | 103% | 91.4% (inactive) | 94.1% | 92.1% | 102% (inactive) | 99.8% (inactive) | 96.5% (inactive) | 94.8% | 99.8%
26 | O=C(O)Cc1sc(Nc2ccc(F)cc2)nc1-c1cccs1 | 97.6% (inactive) | 99.4% | 97% | 129% (inactive) | 125% | 135% | 110% (inactive) | 108% (inactive) | 103% (inactive) | 103% | 103%
27 | O=C(Nc1nnc(-c2ccccc2Cl)o1)c1ccc(S(=O)(=O)N2CCCCCC2)cc1 | 100% (inactive) | 98.6% | 99.8% | 97% (inactive) | 97.5% | 96.2% | 101% (inactive) | 95.1% (inactive) | 97.3% (inactive) | 93.8% | 98.1%
28 | Cc1nnc(OCc2nc3ccccc3n2C)c2ccccc12 | 101% (inactive) | 102% | 101% | 98.8% (inactive) | 93.6% | 100% | 99.5% (inactive) | 94.3% (inactive) | 96.4% (inactive) | 96.4% | 95.6%
29 | CCc1ccc2c(c1)/C(=C/C(=O)c1cccs1)C(=O)N2 | 94.9% (inactive) | 94.7% | 87.7% | 178% (active) | 156% | 171% | 100% (inactive) | 104% (inactive) | 91.3% (inactive) | 91.5% | 84.8%
30 | COc1cc(C(=O)ON=C2C3CC4CC(C3)CC2C4)cc(OC)c1OC | 97.4% (inactive) | 97.6% | 95.6% | 108% (inactive) | 102% | 111% | 107% (inactive) | 61.1% (inactive) | 145% (inactive) | 136% | 147%
